From ChEMBL document CHEMBL1137180, “Synthesis and structure-activity relationship of a novel sulfone series of TNF-alpha converting enzyme inhibitors” (Bioorg Med Chem Lett, 2004)
pIC50, pKi: −log10 of the molar value.

Key:
[1] = biological target: Disintegrin and metalloproteinase domain-containing protein 17 (Homo sapiens, UniProt P78536); assay: Effect on TNF-Alpha release in LPS-stimulated human whole blood assay; format: functional, tissue-based
[2] = biological target: 72 kDa type IV collagenase (Homo sapiens, UniProt P08253); assay: inhibition of Matrix metalloprotease-2 (MMP-2)
Method in brief: (§1)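 Inhibition is reported as Ki (nM) against each isolated MMP. Each value comes from a single determination, with no replicates.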

[3] = biological target: Matrix metalloproteinase-9 (Homo sapiens, UniProt P14780); assay: Inhibition of Matrix metalloprotease-9 (MMP-9); method in brief: as §1
[4] = biological target: T1, Interstitial collagenase (Homo sapiens, UniProt P03956); assay: Inhibition of Matrix metalloprotease-1 (MMP-1); method in brief: as §1
T1 sequence (P03956 whole entry): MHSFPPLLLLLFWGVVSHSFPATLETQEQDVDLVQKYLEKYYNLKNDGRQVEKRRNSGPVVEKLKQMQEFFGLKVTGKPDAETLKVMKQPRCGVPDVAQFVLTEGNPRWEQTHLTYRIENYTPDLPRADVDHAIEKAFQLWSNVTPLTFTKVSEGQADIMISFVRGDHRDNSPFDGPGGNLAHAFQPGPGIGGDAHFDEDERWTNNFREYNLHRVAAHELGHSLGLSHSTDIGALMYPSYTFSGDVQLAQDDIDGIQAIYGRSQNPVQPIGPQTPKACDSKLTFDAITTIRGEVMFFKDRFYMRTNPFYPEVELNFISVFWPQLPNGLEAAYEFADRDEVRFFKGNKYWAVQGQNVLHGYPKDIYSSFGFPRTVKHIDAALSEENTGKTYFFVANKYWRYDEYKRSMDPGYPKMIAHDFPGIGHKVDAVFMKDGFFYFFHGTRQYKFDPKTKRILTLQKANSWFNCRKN

[5] = biological target: Disintegrin and metalloproteinase domain-containing protein 17 (Sus scrofa, UniProt O77636); assay: Inhibition of porcine Tumor necrosis factor- alpha converting enzyme (TACE, ADAM17)
[6] = biological target: Collagenase 3 (Homo sapiens, UniProt P45452); assay: Inhibition of Matrix metalloprotease-13 (MMP-13); method in brief: as §1
[7] = tested on: Mus musculus; assay: Compound was tested for anti TNF-alpha activity using LPS mouse model at 10 mg/kg p.o.; format: functional; conditions: route oral
[8] = tested on: Caco-2; assay: Permeability action in Caco-2 cells; format: functional, Homo sapiens
[9] = tested on: Caco-2; assay: Permeability action in Caco-2 cell; format: functional, Homo sapiens

Disintegrin and metalloproteinase domain-containing protein 17 (Sus scrofa, UniProt O77636), sequence (O77636 whole entry, the tested form may be a part): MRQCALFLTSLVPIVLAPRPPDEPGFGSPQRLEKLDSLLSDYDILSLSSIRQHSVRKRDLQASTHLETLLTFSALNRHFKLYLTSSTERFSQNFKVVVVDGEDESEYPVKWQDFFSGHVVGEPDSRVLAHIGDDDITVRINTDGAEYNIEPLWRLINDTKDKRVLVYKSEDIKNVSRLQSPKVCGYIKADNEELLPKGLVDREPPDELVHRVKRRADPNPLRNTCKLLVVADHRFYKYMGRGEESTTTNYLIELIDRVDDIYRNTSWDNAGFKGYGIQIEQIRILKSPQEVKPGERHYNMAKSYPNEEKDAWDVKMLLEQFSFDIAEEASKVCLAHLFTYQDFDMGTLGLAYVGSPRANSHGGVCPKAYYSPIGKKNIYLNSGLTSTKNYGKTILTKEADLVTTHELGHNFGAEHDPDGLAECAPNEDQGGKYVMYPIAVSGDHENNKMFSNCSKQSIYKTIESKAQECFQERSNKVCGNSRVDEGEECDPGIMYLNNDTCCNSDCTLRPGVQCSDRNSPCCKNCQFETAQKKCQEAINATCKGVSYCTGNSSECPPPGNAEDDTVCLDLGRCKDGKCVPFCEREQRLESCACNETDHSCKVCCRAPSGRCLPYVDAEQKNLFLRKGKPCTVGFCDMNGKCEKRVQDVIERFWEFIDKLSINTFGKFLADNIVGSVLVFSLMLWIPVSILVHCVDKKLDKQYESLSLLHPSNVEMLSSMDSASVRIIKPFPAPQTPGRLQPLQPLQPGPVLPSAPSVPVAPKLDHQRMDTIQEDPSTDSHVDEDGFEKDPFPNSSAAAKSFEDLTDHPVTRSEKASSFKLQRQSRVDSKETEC
72 kDa type IV collagenase, sequence (P08253 whole entry): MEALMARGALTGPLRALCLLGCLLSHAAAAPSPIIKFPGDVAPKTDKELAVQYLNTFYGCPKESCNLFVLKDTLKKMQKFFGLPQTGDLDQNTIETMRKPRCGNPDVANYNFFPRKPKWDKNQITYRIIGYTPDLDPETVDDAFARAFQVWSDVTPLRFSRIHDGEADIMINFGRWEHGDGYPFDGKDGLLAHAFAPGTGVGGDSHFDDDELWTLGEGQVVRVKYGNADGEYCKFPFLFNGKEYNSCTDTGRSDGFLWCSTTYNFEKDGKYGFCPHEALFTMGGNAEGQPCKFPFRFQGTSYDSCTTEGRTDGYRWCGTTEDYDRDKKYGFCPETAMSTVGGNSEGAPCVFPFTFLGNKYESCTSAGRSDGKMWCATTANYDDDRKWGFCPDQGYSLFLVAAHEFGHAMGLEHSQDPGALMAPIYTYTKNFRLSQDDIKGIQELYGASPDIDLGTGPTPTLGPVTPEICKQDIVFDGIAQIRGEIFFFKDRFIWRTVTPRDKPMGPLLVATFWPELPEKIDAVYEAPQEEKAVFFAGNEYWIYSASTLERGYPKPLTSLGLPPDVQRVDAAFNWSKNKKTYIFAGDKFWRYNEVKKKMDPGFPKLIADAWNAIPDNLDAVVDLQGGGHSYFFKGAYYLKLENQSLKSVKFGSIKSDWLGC
Matrix metalloproteinase-9, sequence (P14780 whole entry): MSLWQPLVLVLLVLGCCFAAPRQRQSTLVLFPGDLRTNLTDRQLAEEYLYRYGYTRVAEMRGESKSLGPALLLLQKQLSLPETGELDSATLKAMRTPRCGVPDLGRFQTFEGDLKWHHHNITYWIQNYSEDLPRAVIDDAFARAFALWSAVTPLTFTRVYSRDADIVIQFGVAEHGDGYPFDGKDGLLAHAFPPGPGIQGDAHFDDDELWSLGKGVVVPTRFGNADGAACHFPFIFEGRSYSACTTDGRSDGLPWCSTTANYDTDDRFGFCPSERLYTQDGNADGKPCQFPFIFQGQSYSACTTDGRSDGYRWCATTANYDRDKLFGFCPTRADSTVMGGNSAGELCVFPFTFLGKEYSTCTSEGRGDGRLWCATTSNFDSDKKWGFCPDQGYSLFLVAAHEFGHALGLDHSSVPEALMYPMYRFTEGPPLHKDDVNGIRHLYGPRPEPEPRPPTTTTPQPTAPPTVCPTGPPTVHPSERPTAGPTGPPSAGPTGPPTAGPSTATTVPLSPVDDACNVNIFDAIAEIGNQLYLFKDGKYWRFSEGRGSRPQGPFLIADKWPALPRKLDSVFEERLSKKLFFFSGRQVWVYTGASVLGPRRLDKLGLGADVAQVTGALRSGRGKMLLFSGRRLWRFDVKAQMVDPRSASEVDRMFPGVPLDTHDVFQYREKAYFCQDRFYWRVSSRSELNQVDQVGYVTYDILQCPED
Disintegrin and metalloproteinase domain-containing protein 17 (Homo sapiens, UniProt P78536), sequence (P78536 whole entry, the tested form may be a part): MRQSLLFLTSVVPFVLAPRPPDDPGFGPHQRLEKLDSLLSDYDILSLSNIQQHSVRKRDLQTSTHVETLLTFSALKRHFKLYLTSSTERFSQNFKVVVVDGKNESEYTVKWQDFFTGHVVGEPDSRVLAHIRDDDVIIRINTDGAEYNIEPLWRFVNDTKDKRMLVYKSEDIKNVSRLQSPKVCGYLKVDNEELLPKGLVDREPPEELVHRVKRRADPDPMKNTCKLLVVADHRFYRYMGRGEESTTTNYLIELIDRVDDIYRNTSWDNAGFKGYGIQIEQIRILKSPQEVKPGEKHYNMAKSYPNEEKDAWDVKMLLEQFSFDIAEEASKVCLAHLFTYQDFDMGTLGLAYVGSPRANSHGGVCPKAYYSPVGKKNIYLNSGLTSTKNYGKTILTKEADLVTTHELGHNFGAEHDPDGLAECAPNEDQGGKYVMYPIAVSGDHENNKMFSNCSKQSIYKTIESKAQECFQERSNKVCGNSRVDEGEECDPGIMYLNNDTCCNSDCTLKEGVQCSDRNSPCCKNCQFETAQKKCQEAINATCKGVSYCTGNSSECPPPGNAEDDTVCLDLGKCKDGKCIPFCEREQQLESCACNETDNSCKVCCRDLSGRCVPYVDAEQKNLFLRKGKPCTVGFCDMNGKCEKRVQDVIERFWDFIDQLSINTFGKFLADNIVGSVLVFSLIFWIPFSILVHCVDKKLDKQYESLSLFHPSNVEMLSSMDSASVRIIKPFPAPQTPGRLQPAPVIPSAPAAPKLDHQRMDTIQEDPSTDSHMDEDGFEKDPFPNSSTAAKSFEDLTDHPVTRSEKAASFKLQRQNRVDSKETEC

Row | SMILES | pIC50 [1] | pKi [2] | pKi [3] | pKi [4] | pIC50 [5] | pKi [6] | ED50 [7] | inhibition in vivo at 10 mg/kg [7] | Caco-2 Papp [8] | Caco-2 Papp [9]
1 | Cc1cc(COc2ccc(S(=O)(=O)CC3C(C(=O)NO)CCN3C)cc2)c2ccccc2n1 (stereo unspecified) | 6.74 | < 5.48 | < 5.68 | < 5.31 | > 9.00 | 5.77 | 2.5 mg/kg | 50% | 1 ×10⁻⁶ cm/s | –
2 | CCC(C)N1CCC(C(=O)NO)C(CS(=O)(=O)c2ccc(OCc3cc(C)nc4ccccc34)cc2)C1 (stereo unspecified) | 5.97 | < 5.48 | < 5.68 | < 5.31 | > 9.00 | < 5.30 | – | 33% | 1.8 ×10⁻⁶ cm/s | –
3 | C=CCN1CCC(C(=O)NO)C(CS(=O)(=O)c2ccc(OCc3cc(C)nc4ccccc34)cc2)C1 (stereo unspecified) | 6.80 | < 5.48 | < 5.68 | < 5.31 | 8.74 | 6.30 | – | 25% | 0.97 ×10⁻⁶ cm/s | –
4 | Cc1cc(COc2ccc(S(=O)(=O)CC3NCCC3C(=O)NO)cc2)c2ccccc2n1 (stereo unspecified) | 7.08 | < 5.48 | < 5.68 | < 5.31 | > 9.00 | 6.02 | – | 20% | 0.1 ×10⁻⁶ cm/s | –
5 | CCCCN1CCC(C(=O)NO)C(CS(=O)(=O)c2ccc(OCc3cc(C)nc4ccccc34)cc2)C1 (stereo unspecified) | 6.05 | < 5.48 | < 5.68 | < 5.31 | > 9.00 | < 5.30 | – | 35% | 1.6 ×10⁻⁶ cm/s | –
6 | C#CN1CCC(C(=O)NO)C(CS(=O)(=O)c2ccc(OCc3cc(C)nc4ccccc34)cc2)C1 (stereo unspecified) | 6.74 | < 5.48 | < 5.68 | < 5.31 | 9.00 | 6.42 | – | 24% | 1.3 ×10⁻⁶ cm/s | –
7 | Cc1cc(COc2ccc(S(=O)(=O)CC3CNCCC3C(=O)NO)cc2)c2ccccc2n1 (stereo unspecified) | 6.60 | < 5.48 | < 5.68 | < 5.31 | 9.00 | < 5.30 | – | – | – | 0.1 ×10⁻⁶ cm/s
